Screening data from PubChem.
SENP8 block-1: inhibitors of human SENP8 protease. Q96LD8. purified SENP8, Z-RLRGG-aminoluciferin cleavage, luminescence. inhibition, % at 10 µM. 330,000 compounds, 1.2% hits; in the data active = inhibition above about 50%
Target sequence (Q96LD8 whole entry, looked up): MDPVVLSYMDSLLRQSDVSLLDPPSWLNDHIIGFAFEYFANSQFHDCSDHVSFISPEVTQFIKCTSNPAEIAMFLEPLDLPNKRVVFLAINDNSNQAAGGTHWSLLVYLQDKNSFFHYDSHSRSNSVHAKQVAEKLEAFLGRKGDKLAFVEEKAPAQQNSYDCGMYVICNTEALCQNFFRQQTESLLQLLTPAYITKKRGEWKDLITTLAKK
SENP1 inh: blocks the human SENP1 SUMO protease catalytic domain; 360,000 compounds, 0.21% hits; recombinant SENP1 catalytic domain, CyPet-SUMO1-YPet FRET cleavage; inhibition, % at 10 µM; Q9P0U3;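 active = inhibition at least 30% at 10 µM, raw YFP signal under a set limit, fluorescence ratio 0.5 to 1.5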
Target sequence (Q9P0U3 419-644 limits assumed): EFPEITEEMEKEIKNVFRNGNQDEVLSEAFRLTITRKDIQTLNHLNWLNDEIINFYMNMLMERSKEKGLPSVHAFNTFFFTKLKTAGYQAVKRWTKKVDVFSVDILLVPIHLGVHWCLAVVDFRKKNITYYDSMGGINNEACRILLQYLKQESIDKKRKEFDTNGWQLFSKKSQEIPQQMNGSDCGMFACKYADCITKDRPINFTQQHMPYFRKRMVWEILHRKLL
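Assay system – human recombinant His6-tagged SENP1 catalytic domain enzyme · Input – SENP1 enzyme, 20 pM final · Buffer or medium – Tris pH 8 buffer plus EDTA, NaCl, BME, BSA, NP40, catalase · Schedule – 50 min reaction at room temperature · Technique – FRET read of cyan and yellow fluorescence · Control set – no-enzyme wells low, DMSO-plus-enzyme wells high control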
SENP6 block: inhibitors of human SENP6 protease. Q9GZR1. Recombinant SENP6 catalytic domain, aminoluciferin luminescence. inhibition, % at 10 µM. 330,000 compounds, 1.8% hits;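 active = inhibition above about 50% at the single tested dose, limit read from the data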
SENP8 block-2: inhibitors of human SENP8 protease; Q96LD8; recombinant SENP8, Nedd8 substrate fluorescence; inhibition, % at 20 µM; 360,000 compounds, 0.64% hits; AID 602440; in the data active = inhibition mostly above about 40%, no sharp cut-off; inactive = mostly below about 27%
SENP7 block: SENP7 protease inhibition; 330,000 compounds, 1.5% hits; inhibition, % at 5 µM; recombinant SENP7, Z-RLRGG-aminoluciferin luminescence, 40 min; Q9BQF6;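 active = inhibition above about 50% at the single test dose, limit read from the data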
Platelet DG rel: modulates dense granule release in human platelets; AID 1663; inhibition, %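 (compounds screened at 7.5 µM in platelet-rich plasma)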; human platelet-rich plasma, SFLLRN dense granule ATP release, luminescence; 300,000 compounds, 0.22% hits;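 active = mean replicate score, as percent of positive control, at or above 50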
SENP8 conf: confirmation of human SENP8 protease inhibitors; AID 488912; inhibition, % at 12.5 µM; Recombinant SENP8, Z-RLRGG-aminoluciferin luminescence, 60 min; shares compounds with SENP7 block; 6,200 compounds, 40% hits;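 active = mean inhibition across replicates above about 50%, limit read from the data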
SENP6 conf: confirmation of human SENP6 protease inhibitors; 6,200 compounds, 58% hits; inhibition, % at 12.5 µM; shares compounds with SENP7 block; recombinant SENP6, Z-RLRGG-aminoluciferin luminescence
SENP7 confirm: human SENP7 inhibition, confirmed | inhibition, % at 12.5 µM | shares compounds with SENP7 block | recombinant SENP7, Z-RLRGG-aminoluciferin luminescence, 40 min | 6,200 compounds, 69% hits
Casp3 SENP sel: selectivity test for SENP inhibitors: human caspase-3 inhibition. 6,200 compounds, 60% hits. AID 488918. purified caspase-3, Z-DEVD-aminoluciferin luminescence, 60 min. inhibition, % at 12.5 µM. shares compounds with SENP7 block;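 active = mean inhibition above about 50%, limit read from the data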
Target sequence (P42574 28-227 limits assumed): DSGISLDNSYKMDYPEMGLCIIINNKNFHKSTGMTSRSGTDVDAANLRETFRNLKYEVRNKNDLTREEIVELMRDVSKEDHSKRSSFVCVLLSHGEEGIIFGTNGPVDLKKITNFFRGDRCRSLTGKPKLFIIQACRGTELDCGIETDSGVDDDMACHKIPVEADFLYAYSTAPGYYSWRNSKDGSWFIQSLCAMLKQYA
SENP luc ctr: luminescence interference (SENP counter-screen); 6,200 compounds, 39% hits; inhibition, % at 12.5 µM; shares compounds with SENP7 block; Pre-incubated SENP8/Z-RLRGG-aminoluciferin, luciferase luminescence interference;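 active = mean inhibition above about 50% when retested at one dose, limit read from the data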
Each line names hits and unclear results; the compound was inactive in the other large screens (follow-up assays come after a bar, where shown). Only some compounds are listed: those with a hit (about 2.6% of all), similar ones and a draw of the others.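 The calls were made as follows, unless noted: active = mean inhibition above about 50% in the one-dose retest (limit read from the data); inactive = the rest.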

COc1ccccc1NC(=O)NCc1ccc(C)n1C	none
O=C(Nc1cccc(C(=O)N2CCOCC2)c1)c1ncn[nH]1	SENP7 block 85 | SENP8 conf inactive | SENP6 conf inactive | SENP7 confirm inactive | Casp3 SENP sel inactive | SENP luc ctr inactive
O=C(CCCN1C(=O)/C(=C/c2ccccc2Cl)SC1=S)NCCCN1CCOCC1	SENP6 block 52 | SENP8 conf 50 | SENP6 conf inactive | SENP7 confirm 65 | Casp3 SENP sel inactive | SENP luc ctr inactive
Cc1occc1-c1nnc(SCC(=O)c2ccc3c(c2)OCCO3)n1CC1CCCO1 (centres undefined)	none
Cc1cc(C)cc(C(=O)NC(=S)Nc2ccc3c(c2)OCCO3)c1	SENP6 block 83.8 | SENP8 conf inactive | SENP6 conf inactive | SENP7 confirm inactive | Casp3 SENP sel inactive | SENP luc ctr inactive
NS(=O)(=O)c1ccc(N/C=C/C(=O)c2ccc(Br)cc2)cc1	none
CCn1c(=O)c2ccccc2n(CC(=O)NCCC2=CCCCC2)c1=O	none
CCOC(=O)CN1C(=O)S/C(=C\c2ccc(-c3ccc(C(=O)O)c(Cl)c3)o2)C1=O	none
O=[N+]([O-])c1cccnc1NCCNc1ncc(C(F)(F)F)cc1Cl	SENP6 block 67, SENP7 block 58 | SENP8 conf 60 | SENP6 conf 56 | SENP7 confirm 83 | Casp3 SENP sel inactive | SENP luc ctr inactive
CC1CCc2cccc3c(O)cc(=O)n1c23 (centres undefined)	none
CCOC(=O)c1c(NC(=O)CCC(=O)N2CCOCC2)sc2c1CC(C)(C)OC2	none
COc1ccc(Nc2nc(-c3cccnc3)cs2)c(OC)c1	none
Cc1cc(C(=O)Nc2ccc(N3CCCC3)c(Cl)c2)ccc1[N+](=O)[O-]	SENP6 block 59.8, SENP7 block 51.6 | SENP8 conf inactive | SENP6 conf inactive | SENP7 confirm 64.6 | Casp3 SENP sel inactive | SENP luc ctr inactive
C(=C\n1nnc2ccccc21)/c1ccccn1	SENP8 block-1 74, SENP6 block 76, SENP7 block 79 | SENP8 conf 81 | SENP6 conf 80 | SENP7 confirm 96 | Casp3 SENP sel 89 | SENP luc ctr 74
O=S(=O)(NCc1cccs1)c1ccc(Br)s1	none (no result: SENP1 inh, SENP8 block-2)
COc1ccccc1N1CCN(/N=C/c2ccc([N+](=O)[O-])cc2)CC1	SENP8 block-1 54.2, SENP6 block 67.7, SENP7 block 63.6 | SENP8 conf inactive | SENP6 conf inactive | SENP7 confirm 90.9 | Casp3 SENP sel inactive | SENP luc ctr inactive
O=C(Nc1cc2c(cc1Br)OCCCO2)c1ccccc1	none
CCc1cc(C(=O)Nc2ccccc2)cs1	SENP8 block-1 51.7, SENP6 block 67.2, SENP7 block 75.0 | SENP8 conf 64.4 | SENP6 conf 66.3 | SENP7 confirm 92.3 | Casp3 SENP sel 80.6 | SENP luc ctr 76.7
O=C(/C=C/Nc1ccccc1Oc1ccccc1)c1ccco1	none
COc1ccc(N=Cc2nc(-c3ccccc3)oc2OC(=O)c2ccccc2)cc1	SENP6 block 54.1, SENP7 block 56.1 | SENP8 conf inactive | SENP6 conf inactive | SENP7 confirm inactive | Casp3 SENP sel 62.2 | SENP luc ctr inactive
O=C(Nc1sc2c(c1C(=O)O)CCCCC2)c1cccnc1	none
Cc1ccccc1-c1nnc(-c2ccc(Cl)cc2)o1	SENP8 block-1 58, SENP7 block 75 | SENP8 conf inactive | SENP6 conf inactive | SENP7 confirm inactive | Casp3 SENP sel inactive | SENP luc ctr inactive
CCCCN(CC)c1nc(N)c2c(N)nc(OCC)cc2c1C#N	SENP8 block-1 66, SENP6 block 67 | SENP8 conf inactive | SENP6 conf inactive | SENP7 confirm inactive | Casp3 SENP sel inactive | SENP luc ctr inactive
O=C(/C=C/c1ccco1)Nc1cccnc1Cl	SENP6 block 58, SENP7 block 54 | SENP8 conf 58 | SENP6 conf 56 | SENP7 confirm 86 | Casp3 SENP sel 85 | SENP luc ctr 63
Cc1ccc(NC(=O)c2oc3ccccc3c2C)nc1	SENP6 block 54.6 | SENP8 conf inactive | SENP6 conf inactive | SENP7 confirm 70.3 | Casp3 SENP sel inactive | SENP luc ctr inactive
COc1ccccc1/C=C/c1nc(C#N)c(N(C)C)o1	SENP6 block 57.2 | SENP8 conf inactive | SENP6 conf 57.3 | SENP7 confirm inactive | Casp3 SENP sel 53.4 | SENP luc ctr inactive
COc1ccc(Cl)cc1NC(=O)Nc1ccccc1SC	none
Cc1cccc(C(=O)O/N=C(\N)c2ccc(Br)cc2)c1	none
O=C(CCN1C(=O)/C(=C/c2ccccc2Cl)SC1=S)N1CCCC1	none
N/C(=N\OC(=O)/C=C/c1ccccc1)c1ccccc1	SENP8 block-1 80, SENP6 block 90 | SENP8 conf 90 | SENP6 conf 89 | SENP7 confirm 99 | Casp3 SENP sel 90 | SENP luc ctr 83
N#Cc1ccsc1NC(=O)COc1ccc(-c2nnco2)cc1	SENP8 block-1 70, SENP6 block 87, SENP7 block 71 | SENP8 conf inactive | SENP6 conf 66 | SENP7 confirm 93 | Casp3 SENP sel 87 | SENP luc ctr inactive
Cc1ccc2nc(CSc3nc(C)ccc3C#N)[nH]c2c1	none
COc1cccc(NC(=O)c2ccc3c(c2)CCCC3)c1	SENP8 block-1 96, SENP6 block 98, SENP7 block 100 | SENP8 conf 98 | SENP6 conf 99 | SENP7 confirm 102 | Casp3 SENP sel 97 | SENP luc ctr 94
O=C(C1CC1)N1CCC(c2nc(-c3ccc(S(=O)(=O)N4CCCC4)cc3)no2)CC1	SENP7 block 83.6 | SENP8 conf inactive | SENP6 conf inactive | SENP7 confirm inactive | Casp3 SENP sel inactive | SENP luc ctr inactive
